Converted amounts (≈) assume the structure as drawn. “And” between values parts separate entries of the source, which are not always exact repeats. Identical values can stand only once.
Assays:
[1] = Cytotoxicity against […] HII4E cells after 48 hrs by MTT assay; type: cell-based
Method in brief: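 Adherent […] hepatoma cells attached 24 h in 96-well plates, then exposed to compound 24 h. H2O2 positive control, DMSO negative control. At 48 h of culture, MTT added (0.5 mg/mL final) for 3 h. Cells washed, formazan dissolved in DMSO with 20 min shaking at room temperature. Absorbance read at 550 nm, 620 nm reference.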

[2] = Antifungal activity against Penicillium aurantiogriseum ATCC 16025 after 24 to 48 hrs by paper disk diffusion assay; type: functional
Method in brief: (§1)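 Fungal disk diffusion per CLSI. Overnight cultures spread on potato dextrose agar. 6.4 mm paper disks each loaded with 300 μg substance in 15 μL DMSO. Actidione and amphotericin B positive controls, DMSO negative control. Incubated 25 °C for 24–48 h. Inhibition-zone diameter averaged over two replicates, scored by diameter ranges.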

Salmonella enteritidis = assay: Antibacterial activity against Salmonella enteritidis ATCC 13076 after 24 hrs by paper disk diffusion assay; type: functional, Salmonella enterica subsp. enterica serovar Enteritidis
Method in brief: (§2)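 Disk diffusion per CLSI. Overnight bacterial cultures spread on nutrient agar. 6.4 mm paper disks each loaded with 300 μg substance in 15 μL DMSO. Chloramphenicol positive control, DMSO negative control. Incubated 37 °C, 24 h. Nearest inhibition-zone diameter measured, averaged over two replicates. Scored –(<12 mm) to +++++ (≥26 mm).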

Enterococcus faecalis = assay: Antibacterial activity against Enterococcus faecalis ATCC 7080 after 24 hrs by paper disk diffusion assay; type: functional; method in brief: as §2
Listeria monocytogenes = assay: Antibacterial activity against Listeria monocytogenes ATCC 19115 after 24 hrs by paper disk diffusion assay; type: functional
Method in brief: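 Disk diffusion per CLSI, overnight culture spread on tryptone soya agar. 6.4 mm paper disks each loaded with 300 μg substance in 15 μL DMSO. Chloramphenicol positive control, DMSO negative control. Incubated 37 °C, 24 h. Inhibition-zone diameter measured, averaged over two replicates, and scored by diameter ranges.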

Staphylococcus aureus = assay: Antibacterial activity against Staphylococcus aureus ATCC 6538 after 24 hrs by paper disk diffusion assay; type: functional; method in brief: as §2
Bacillus cereus = assay: Antibacterial activity against Bacillus cereus ATCC 11778 after 24 hrs by paper disk diffusion assay; type: functional; method in brief: as §2
Bacillus subtilis = assay: Antibacterial activity against Bacillus subtilis ATCC 6633 after 24 hrs by paper disk diffusion assay; type: functional; method in brief: as §2
Aspergillus niger = assay: Antifungal activity against Aspergillus niger ATCC 16404 after 24 to 48 hrs by paper disk diffusion assay; type: functional; method in brief: as §1

SMILES: OO [HYDROGEN PEROXIDE]
- IC50 [1]: 2 µg/mL (≈ 58.8 µM)

SMILES: O=C(CO[C@H]1O[C@H](CO)[C@H](O)[C@H](O)[C@H]1O)NCc1cn(Cc2ccccc2)nn1
- IC50 [1]: 617 µg/mL (≈ 1510 µM)

SMILES: C#CCNC(=O)CO[C@H]1O[C@H](COC(C)=O)C=C(OC(C)=O)C1=O
- IC50 [1]: 282 µg/mL (≈ 831 µM)

SMILES: O=C(CO[C@H]1O[C@H](CO)[C@@H](O)[C@H](O)[C@H]1O)NCc1cn(Cc2ccccc2)nn1
- IC50 [1]: 193 µg/mL (≈ 473 µM)

SMILES: CCCCCCCCCCCCNC(=O)CO[C@@H]1O[C@H](COC(C)=O)C=C(OC(C)=O)C1=O
- inhibition zone (IZ) [2]: > 26 mm and 33 mm
- IC50 [1]: 45 µg/mL (≈ 95.8 µM)
- diameter of the inhibition zone (DIZ) (Salmonella enteritidis): 14 mm
- inhibition zone (IZ) (Salmonella enteritidis): 14 mm
- diameter of the inhibition zone (DIZ) (Enterococcus faecalis): <12 mm
- diameter of the inhibition zone (DIZ) (Listeria monocytogenes): 14 mm
- inhibition zone (IZ) (Listeria monocytogenes): 14 mm
- diameter of the inhibition zone (DIZ) (Staphylococcus aureus): 13 mm
- inhibition zone (IZ) (Staphylococcus aureus): 13 mm
- diameter of the inhibition zone (DIZ) (Bacillus cereus): 16 mm
- inhibition zone (IZ) (Bacillus cereus): 14 mm
- diameter of the inhibition zone (DIZ) (Bacillus subtilis): 21 mm
- inhibition zone (IZ) (Bacillus subtilis): 18 mm
- diameter of the inhibition zone (DIZ) (Aspergillus niger): 40 mm
- inhibition zone (IZ) (Aspergillus niger): >=26 mm

SMILES: CC(=O)OC[C@H]1O[C@H](OCC(=O)NCc2cn(Cc3ccccc3)nn2)[C@H](O)[C@@H](OC(C)=O)[C@H]1OC(C)=O
- IC50 [1]: 879 µg/mL (≈ 1640 µM)

SMILES: C=CCCCCn1cc(CN(CC=C)C(=O)CO[C@H]2O[C@H](COCC=C)[C@H](OCC=C)[C@H](O)[C@H]2OCC=C)nn1
- IC50 [1]: 1190 µg/mL (≈ 2120 µM)

SMILES: C[C@@H]1[C@H](O)[C@@H](C)/C=C/C=C/C=C/C=C/C=C/C=C/C=C/[C@H](O[C@@H]2O[C@H](C)[C@@H](O)[C@H](N)[C@@H]2O)C[C@@H]2O[C@](O)(C[C@@H](O)C[C@@H](O)[C@H](O)CC[C@@H](O)C[C@@H](O)CC(=O)O[C@H]1C)C[C@H](O)[C@H]2C(=O)O [AMPHOTERICIN B]
- inhibition zone (IZ) [2]: > 26 mm and 26 mm
- diameter of the inhibition zone (DIZ) (Aspergillus niger): 22 mm
- inhibition zone (IZ) (Aspergillus niger): 22 mm

SMILES: C=CCNC(=O)CO[C@H]1O[C@H](COC(C)=O)C=C(OC(C)=O)/C1=C\C(=O)OCC
- IC50 [1]: 352 µg/mL (≈ 856 µM)

SMILES: CCCCCCCCCCCCNC(=O)CO[C@H]1O[C@H](COC(C)=O)C=C(OC(C)=O)/C1=C\C(=O)OCC
- inhibition zone (IZ) [2]: 12 mm
- IC50 [1]: 76 µg/mL (≈ 141 µM)
- diameter of the inhibition zone (DIZ) (Salmonella enteritidis): <12 mm
- diameter of the inhibition zone (DIZ) (Enterococcus faecalis): 22 mm
- inhibition zone (IZ) (Enterococcus faecalis): 22 mm
- diameter of the inhibition zone (DIZ) (Listeria monocytogenes): <12 mm
- diameter of the inhibition zone (DIZ) (Staphylococcus aureus): 20 mm
- inhibition zone (IZ) (Staphylococcus aureus): 20 mm
- diameter of the inhibition zone (DIZ) (Bacillus cereus): <12 mm
- diameter of the inhibition zone (DIZ) (Bacillus subtilis): 12 mm
- inhibition zone (IZ) (Bacillus subtilis): 12 mm
- diameter of the inhibition zone (DIZ) (Aspergillus niger): <12 mm

SMILES: CCOC(=O)/C=C1\C(OC(C)=O)=C[C@@H](COC(C)=O)O[C@@H]1OCC(=O)NCc1ccccc1
- inhibition zone (IZ) [2]: 12 mm
- IC50 [1]: 128 µg/mL (≈ 277 µM)
- diameter of the inhibition zone (DIZ) (Salmonella enteritidis): <12 mm
- diameter of the inhibition zone (DIZ) (Enterococcus faecalis): 24 mm
- inhibition zone (IZ) (Enterococcus faecalis): 24 mm
- diameter of the inhibition zone (DIZ) (Listeria monocytogenes): <12 mm
- diameter of the inhibition zone (DIZ) (Staphylococcus aureus): <12 mm
- diameter of the inhibition zone (DIZ) (Bacillus cereus): <12 mm
- diameter of the inhibition zone (DIZ) (Bacillus subtilis): <12 mm
- diameter of the inhibition zone (DIZ) (Aspergillus niger): <12 mm

SMILES: C[S+](C)[O-] [DIMETHYL SULFOXIDE]
- IC50 [1]: 199 µg/mL (≈ 2550 µM)

SMILES: O=C(N[C@H](CO)[C@H](O)c1ccc([N+](=O)[O-])cc1)C(Cl)Cl [CHLORAMPHENICOL]
- diameter of the inhibition zone (DIZ) (Salmonella enteritidis): 41 mm
- inhibition zone (IZ) (Salmonella enteritidis): >=26 mm
- diameter of the inhibition zone (DIZ) (Enterococcus faecalis): 37 mm
- inhibition zone (IZ) (Enterococcus faecalis): >=26 mm
- diameter of the inhibition zone (DIZ) (Listeria monocytogenes): 33 mm
- inhibition zone (IZ) (Listeria monocytogenes): >=26 mm
- diameter of the inhibition zone (DIZ) (Staphylococcus aureus): 36 mm
- inhibition zone (IZ) (Staphylococcus aureus): >=26 mm
- diameter of the inhibition zone (DIZ) (Bacillus cereus): 31 mm
- inhibition zone (IZ) (Bacillus cereus): >=26 mm
- diameter of the inhibition zone (DIZ) (Bacillus subtilis): 40 mm
- inhibition zone (IZ) (Bacillus subtilis): >=26 mm

SMILES: O=C(CO[C@@H]1O[C@H](CO)[C@@H](O)[C@H](O)[C@H]1O)NCc1cn(Cc2ccccc2)nn1
- IC50 [1]: 426 µg/mL (≈ 1040 µM)

SMILES: CC(=O)OC[C@@H]1C=C(OC(C)=O)C(=O)[C@@H](OCC(=O)NCc2ccccc2)O1
- IC50 [1]: 163 µg/mL (≈ 416 µM)

SMILES: C[C@@H]1C[C@@H]([C@H](O)CC2CC(=O)NC(=O)C2)C(=O)[C@@H](C)C1 [CYCLOHEXIMIDE]
- inhibition zone (IZ) [2]: > 26 mm and 26 mm
- diameter of the inhibition zone (DIZ) (Aspergillus niger): 43 mm
- inhibition zone (IZ) (Aspergillus niger): >=26 mm

SMILES: C=CCCCCn1cc(CNC(=O)CO[C@H]2O[C@H](COC(C)=O)[C@H](OC(C)=O)[C@H](OC(C)=O)[C@H]2O)nn1
- IC50 [1]: 63 µg/mL (≈ 120 µM)

SMILES: CCCCCCCCCCCCNC(=O)CO[C@H]1O[C@H](COC(C)=O)C=C(OC(C)=O)C1=O
- inhibition zone (IZ) [2]: > 26 mm and 30 mm
- IC50 [1]: 136 µg/mL (≈ 290 µM)
- diameter of the inhibition zone (DIZ) (Salmonella enteritidis): <12 mm
- diameter of the inhibition zone (DIZ) (Enterococcus faecalis): 24 mm
- inhibition zone (IZ) (Enterococcus faecalis): 24 mm
- diameter of the inhibition zone (DIZ) (Listeria monocytogenes): 17 mm
- inhibition zone (IZ) (Listeria monocytogenes): 17 mm
- diameter of the inhibition zone (DIZ) (Staphylococcus aureus): 17 mm
- inhibition zone (IZ) (Staphylococcus aureus): 17 mm
- diameter of the inhibition zone (DIZ) (Bacillus cereus): 39 mm
- inhibition zone (IZ) (Bacillus cereus): >=26 mm
- diameter of the inhibition zone (DIZ) (Bacillus subtilis): 40 mm
- inhibition zone (IZ) (Bacillus subtilis): >=26 mm
- diameter of the inhibition zone (DIZ) (Aspergillus niger): 12 mm
- inhibition zone (IZ) (Aspergillus niger): 12 mm

SMILES: C=CCCCCn1cc(CNC(=O)CO[C@H]2O[C@H](CO)[C@H](O)[C@H](O)[C@H]2O)nn1
- IC50 [1]: 394 µg/mL (≈ 984 µM)

SMILES: CC(=O)OC[C@H]1O[C@H](OCC(=O)NCc2cn(Cc3ccccc3)nn2)[C@H](O)[C@@H](OC(C)=O)[C@@H]1OC(C)=O
- IC50 [1]: 69 µg/mL (≈ 129 µM)

SMILES: CC(=O)OC[C@@H]1C=C(OC(C)=O)C(=O)[C@@H](OCC(=O)NCc2cn(Cc3ccccc3)nn2)O1
- IC50 [1]: 10300 µg/mL (≈ 21800 µM)

SMILES: C#CCNC(=O)CO[C@H]1O[C@H](COC(C)=O)C=C(OC(C)=O)/C1=C\C(=O)OCC
- inhibition zone (IZ) [2]: < 12 mm
- IC50 [1]: 257 µg/mL (≈ 628 µM)
- diameter of the inhibition zone (DIZ) (Salmonella enteritidis): <12 mm
- diameter of the inhibition zone (DIZ) (Enterococcus faecalis): 24 mm
- inhibition zone (IZ) (Enterococcus faecalis): 24 mm
- diameter of the inhibition zone (DIZ) (Listeria monocytogenes): <12 mm
- diameter of the inhibition zone (DIZ) (Staphylococcus aureus): <12 mm
- diameter of the inhibition zone (DIZ) (Bacillus cereus): <12 mm
- diameter of the inhibition zone (DIZ) (Bacillus subtilis): <12 mm
- diameter of the inhibition zone (DIZ) (Aspergillus niger): <12 mm

SMILES: CC(=O)OC[C@H]1O[C@@H](OCC(=O)NCc2cn(Cc3ccccc3)nn2)[C@H](O)[C@@H](OC(C)=O)[C@@H]1OC(C)=O
- IC50 [1]: 505 µg/mL (≈ 945 µM)

SMILES: CCOC(=O)/C=C1\C(OC(C)=O)=C[C@@H](COC(C)=O)O[C@@H]1OCC(=O)NCc1cn(Cc2ccccc2)nn1
- IC50 [1]: 12000 µg/mL (≈ 22100 µM)

Reference: ChEMBL document CHEMBL1641513, “Synthesis of sugars embodying conjugated carbonyl systems and related triazole derivatives from carboxymethyl glycoside lactones. Evaluation of their antimicrobial activity and toxicity” (Bioorg Med Chem, 2011)
